Data reported in ChEMBL document CHEMBL4229410, “Facile construction of fused benzimidazole-isoquinolinones that induce cell-cycle arrest and apoptosis in colorectal cancer cells” (Bioorg Med Chem, 2018).
Calls of active or inactive are those of the source. No cut-off for these calls is given here.

Columns and labels:
HT-29 [1] = assay: Inhibition of colony formation in human HT-29 cells assessed as reduction in colony size at 25 to 75 uM treated for 48 hrs followed by compound washout and measured after 14 hrs by crystal violet staining based assay; assay type: functional, cell-based
SW-620 [2] = assay: Cell cycle arrest in human SW620 cells assessed as accumulation at S-phase at 25 uM after 48 hrs by propidium iodide staining based flow cytometry (reference value: 43.72%); assay type: functional
SW-620 [3] = assay: Cell cycle arrest in human SW620 cells assessed as accumulation at S-phase at 75 uM after 48 hrs by propidium iodide staining based flow cytometry (reference value: 43.72%); assay type: functional
HT-29 [4] = assay: Upregulation of p53 expression in human HT-29 cells after 48 hrs by Western blot analysis; assay type: functional, cell-based
SW-620 [5] = assay: Induction of apoptosis in human SW620 cells assessed as early apoptotic cells at 25 uM after 48 hrs by Annexin-V-FITC/propidium iodide staining based flow cytometry (reference value: 0.4%); assay type: functional
SW-620 [6] = assay: Induction of apoptosis in human SW620 cells assessed as early apoptotic cells at 75 uM after 48 hrs by Annexin-V-FITC/propidium iodide staining based flow cytometry (reference value: 0.4%); assay type: functional
HT-29 [7] = assay: Induction of apoptosis in human HT-29 cells after 48 hrs by Annexin-V-FITC/propidium iodide staining based flow cytometry; assay type: functional, cell-based
HT-29 [8] = assay: Induction of apoptosis in human HT-29 cells assessed as reduction in MCL1 expression after 48 hrs by Western blot analysis; assay type: functional, cell-based
How it was run: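 HT29 or SW620 cells were treated at 0, 25, 50 and 75 μM for 48 h and lysed in RIPA with protease and phosphatase inhibitors. Protein was quantified by BCA. 50 μg lysate was run on 8–15% SDS-PAGE and transferred to PVDF. Blocking was 5% BSA/TBST for 2 h; primary antibodies were applied overnight at 4 °C, then HRP secondary 1 h at room temperature.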

[9] = molecular target: RAC-alpha serine/threonine-protein kinase (Homo sapiens, UniProt P31749); assay: Inhibition of human AKT1 expressed in bacterial expression system assessed as residual activity at 5 uM by KINOMEscan assay relative to control
[10] = molecular target: Tyrosine-protein kinase receptor UFO (Homo sapiens) (UniProt P30530); assay: Inhibition of human AXL (R497 to Y821 residues) expressed in bacterial expression system assessed as residual activity at 5 uM by KINOMEscan assay relative to control
[11] = molecular target: Fibroblast growth factor receptor 2 (Homo sapiens, UniProt P21802); assay: Inhibition of partial length human FGFR2 (D457 to E769 residues) expressed in bacterial expression system assessed as residual activity at 5 uM by KINOMEscan assay relative to control
[12] = molecular target: Mitogen-activated protein kinase 10 (Homo sapiens, UniProt P53779); assay: Inhibition of human JNK3 (V28 to Q422 residues) expressed in mammalian expression system assessed as residual activity at 5 uM by KINOMEscan assay relative to control
[13] = system: Mast/stem cell growth factor receptor Kit (Homo sapiens), P10721 [D816V]; assay: Inhibition of human KIT (I571 to D952 residues) D816V mutant expressed in bacterial expression system assessed as residual activity at 5 uM by KINOMEscan assay relative to control
[14] = molecular target: MAP kinase-activated protein kinase 2 (Homo sapiens, UniProt P49137); assay: Inhibition of human MAPKAPK2 (V48 to D345 residues) expressed in bacterial expression system assessed as residual activity at 5 uM by KINOMEscan assay relative to control
[15] = molecular target: T1, Proto-oncogene tyrosine-protein kinase receptor Ret (Homo sapiens, UniProt P07949); assay: Inhibition of human RET (E713 to D1014 residues) expressed in bacterial expression system assessed as residual activity at 5 uM by KINOMEscan assay relative to control
Angiopoietin-1 receptor = Angiopoietin-1 receptor (Homo sapiens, UniProt Q02763); assay: Inhibition of human TIE2 (N804 to T1112 residues) expressed in bacterial expression system assessed as residual activity at 5 uM by KINOMEscan assay relative to control
[16] = molecular target: T2, Tyrosine-protein kinase ABL1 (Homo sapiens, UniProt P00519); assay: Binding affinity to human non-phosphorylated ABL1 (S229 to K512 residues) expressed in mammalian expression system by KINOMEscan assay
[17] = molecular target: T2, Tyrosine-protein kinase ABL1; assay: Binding affinity to human phosphorylated ABL1 (S229 to K512 residues) expressed in mammalian expression system by KINOMEscan assay
[18] = molecular target: ALK tyrosine kinase receptor (Homo sapiens, UniProt Q9UM73); assay: Binding affinity to human ALK (I1088 to E1409 residues) expressed in mammalian expression system by KINOMEscan assay
[19] = molecular target: Tyrosine-protein kinase receptor UFO (Homo sapiens, UniProt P30530); assay: Binding affinity to human AXL (R497 to Y821 residues) expressed in bacterial expression system by KINOMEscan assay
[20] = molecular target: Macrophage colony-stimulating factor 1 receptor (Homo sapiens, UniProt P07333); assay: Binding affinity to human CSF1R (I564 to S939 residues) expressed in bacterial expression system by KINOMEscan assay
[21] = molecular target: Casein kinase I isoform gamma-2 (Homo sapiens, UniProt P78368); assay: Binding affinity to full length human CSNK1G2 (M1 to K415 residues) expressed in bacterial expression system by KINOMEscan assay
[22] = molecular target: Tyrosine-protein kinase JAK3 (Homo sapiens, UniProt P52333); assay: Binding affinity to human JAK3 JH1 catalytic domain (I781 to S1124 residues) expressed in mammalian expression system by KINOMEscan assay
[23] = molecular target: Mast/stem cell growth factor receptor Kit (Homo sapiens, UniProt P10721); assay: Binding affinity to human KIT (I571 to D952 residues) expressed in bacterial expression system by KINOMEscan assay
[24] = molecular target: Protein kinase C epsilon type (Homo sapiens, UniProt Q02156); assay: Binding affinity to human PRKCE (A378 to P737 residues) expressed in mammalian expression system by KINOMEscan assay
[25] = molecular target: T1, Proto-oncogene tyrosine-protein kinase receptor Ret; assay: Binding affinity to human RET (E713 to D1014 residues) expressed in bacterial expression system by KINOMEscan assay
[26] = molecular target: Testis-specific serine/threonine-protein kinase 1 (Homo sapiens, UniProt Q9BXA7); assay: Binding affinity to full length human TSSK1B (M1 to Q367 residues) expressed in bacterial expression system by KINOMEscan assay
Chain of Testis-specific serine/threonine-protein kinase 1 (Q9BXA7 whole entry, the tested form may be a part): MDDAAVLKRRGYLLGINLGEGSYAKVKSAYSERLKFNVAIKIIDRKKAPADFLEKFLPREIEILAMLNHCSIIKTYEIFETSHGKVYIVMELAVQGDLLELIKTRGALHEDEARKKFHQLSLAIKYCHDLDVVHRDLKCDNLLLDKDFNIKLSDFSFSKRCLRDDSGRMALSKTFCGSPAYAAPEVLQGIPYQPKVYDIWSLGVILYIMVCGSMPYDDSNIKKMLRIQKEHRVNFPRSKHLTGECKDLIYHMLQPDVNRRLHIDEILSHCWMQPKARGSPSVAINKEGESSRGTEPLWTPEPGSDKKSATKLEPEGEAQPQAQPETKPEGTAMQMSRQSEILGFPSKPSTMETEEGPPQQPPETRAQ

T1 sequence (P07949 whole entry, the tested form may be a part): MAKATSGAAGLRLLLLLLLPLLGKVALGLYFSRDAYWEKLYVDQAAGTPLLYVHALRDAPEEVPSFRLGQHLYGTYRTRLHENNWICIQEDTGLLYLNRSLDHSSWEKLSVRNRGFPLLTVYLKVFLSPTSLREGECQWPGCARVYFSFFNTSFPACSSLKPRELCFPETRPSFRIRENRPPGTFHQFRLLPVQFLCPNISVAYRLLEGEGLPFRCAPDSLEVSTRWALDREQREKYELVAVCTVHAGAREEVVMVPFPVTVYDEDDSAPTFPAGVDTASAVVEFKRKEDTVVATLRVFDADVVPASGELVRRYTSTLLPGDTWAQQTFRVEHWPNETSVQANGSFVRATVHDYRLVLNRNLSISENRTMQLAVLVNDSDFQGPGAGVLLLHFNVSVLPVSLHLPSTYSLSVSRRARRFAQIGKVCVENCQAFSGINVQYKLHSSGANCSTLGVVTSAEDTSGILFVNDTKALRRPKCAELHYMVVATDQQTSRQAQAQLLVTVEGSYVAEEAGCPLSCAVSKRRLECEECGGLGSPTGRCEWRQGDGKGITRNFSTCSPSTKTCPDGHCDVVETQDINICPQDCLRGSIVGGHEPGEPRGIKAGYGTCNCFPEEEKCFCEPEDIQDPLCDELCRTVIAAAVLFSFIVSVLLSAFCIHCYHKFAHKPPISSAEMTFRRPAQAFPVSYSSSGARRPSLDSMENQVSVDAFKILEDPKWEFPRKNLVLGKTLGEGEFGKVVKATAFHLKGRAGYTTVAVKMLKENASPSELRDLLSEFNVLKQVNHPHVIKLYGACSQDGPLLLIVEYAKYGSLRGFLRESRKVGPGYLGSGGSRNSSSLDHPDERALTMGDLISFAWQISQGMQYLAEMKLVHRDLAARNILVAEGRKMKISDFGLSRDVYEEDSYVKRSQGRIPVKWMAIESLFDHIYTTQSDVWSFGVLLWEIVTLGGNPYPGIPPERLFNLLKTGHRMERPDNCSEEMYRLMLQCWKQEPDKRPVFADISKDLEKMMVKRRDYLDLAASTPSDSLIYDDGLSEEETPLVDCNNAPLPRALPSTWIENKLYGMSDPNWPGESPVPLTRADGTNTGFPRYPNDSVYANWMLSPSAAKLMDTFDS
T2 sequence (P00519 whole entry, the tested form may be a part): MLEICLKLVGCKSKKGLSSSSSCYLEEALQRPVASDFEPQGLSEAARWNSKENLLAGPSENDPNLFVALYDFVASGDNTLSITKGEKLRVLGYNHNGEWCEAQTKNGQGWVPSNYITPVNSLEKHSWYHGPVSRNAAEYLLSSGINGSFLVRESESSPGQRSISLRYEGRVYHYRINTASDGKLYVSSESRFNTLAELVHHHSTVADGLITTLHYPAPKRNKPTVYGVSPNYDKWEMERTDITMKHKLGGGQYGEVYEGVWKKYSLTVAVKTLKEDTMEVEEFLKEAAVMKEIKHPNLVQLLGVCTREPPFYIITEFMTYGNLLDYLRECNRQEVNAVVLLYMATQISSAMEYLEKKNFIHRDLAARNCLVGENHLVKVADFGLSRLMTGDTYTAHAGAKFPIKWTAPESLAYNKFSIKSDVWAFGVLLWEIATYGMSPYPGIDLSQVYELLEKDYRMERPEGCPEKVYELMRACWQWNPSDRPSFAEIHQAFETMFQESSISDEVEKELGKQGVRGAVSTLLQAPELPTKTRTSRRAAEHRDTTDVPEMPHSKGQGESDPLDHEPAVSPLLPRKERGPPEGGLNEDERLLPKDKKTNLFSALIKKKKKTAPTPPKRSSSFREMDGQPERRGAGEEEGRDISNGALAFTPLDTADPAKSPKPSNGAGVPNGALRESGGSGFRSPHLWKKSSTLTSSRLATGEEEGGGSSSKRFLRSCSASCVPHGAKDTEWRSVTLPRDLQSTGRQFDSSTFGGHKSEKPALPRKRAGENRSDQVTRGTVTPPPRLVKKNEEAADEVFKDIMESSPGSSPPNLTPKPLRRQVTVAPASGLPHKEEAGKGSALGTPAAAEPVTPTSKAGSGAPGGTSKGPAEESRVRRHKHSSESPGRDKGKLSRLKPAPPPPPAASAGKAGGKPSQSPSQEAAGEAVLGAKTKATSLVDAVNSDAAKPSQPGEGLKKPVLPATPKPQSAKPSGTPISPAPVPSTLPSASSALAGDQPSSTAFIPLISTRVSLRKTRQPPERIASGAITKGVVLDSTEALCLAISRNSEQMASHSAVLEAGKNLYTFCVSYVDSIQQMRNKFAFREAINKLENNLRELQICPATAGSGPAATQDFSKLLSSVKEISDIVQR
Chain of MAP kinase-activated protein kinase 2 (P49137 whole entry, looked up, the tested form may be a part): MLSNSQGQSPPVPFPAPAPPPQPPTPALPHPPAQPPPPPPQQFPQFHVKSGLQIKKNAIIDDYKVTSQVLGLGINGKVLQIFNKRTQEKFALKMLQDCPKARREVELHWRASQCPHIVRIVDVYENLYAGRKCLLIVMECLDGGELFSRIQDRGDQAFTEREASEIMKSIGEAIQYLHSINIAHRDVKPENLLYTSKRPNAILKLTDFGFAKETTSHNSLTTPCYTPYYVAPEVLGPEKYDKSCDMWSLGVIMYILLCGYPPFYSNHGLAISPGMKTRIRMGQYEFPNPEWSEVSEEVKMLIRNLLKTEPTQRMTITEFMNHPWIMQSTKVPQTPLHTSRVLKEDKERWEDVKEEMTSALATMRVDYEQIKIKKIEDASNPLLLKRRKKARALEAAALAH
Chain of Mast/stem cell growth factor receptor Kit (P10721 whole entry, the tested form may be a part): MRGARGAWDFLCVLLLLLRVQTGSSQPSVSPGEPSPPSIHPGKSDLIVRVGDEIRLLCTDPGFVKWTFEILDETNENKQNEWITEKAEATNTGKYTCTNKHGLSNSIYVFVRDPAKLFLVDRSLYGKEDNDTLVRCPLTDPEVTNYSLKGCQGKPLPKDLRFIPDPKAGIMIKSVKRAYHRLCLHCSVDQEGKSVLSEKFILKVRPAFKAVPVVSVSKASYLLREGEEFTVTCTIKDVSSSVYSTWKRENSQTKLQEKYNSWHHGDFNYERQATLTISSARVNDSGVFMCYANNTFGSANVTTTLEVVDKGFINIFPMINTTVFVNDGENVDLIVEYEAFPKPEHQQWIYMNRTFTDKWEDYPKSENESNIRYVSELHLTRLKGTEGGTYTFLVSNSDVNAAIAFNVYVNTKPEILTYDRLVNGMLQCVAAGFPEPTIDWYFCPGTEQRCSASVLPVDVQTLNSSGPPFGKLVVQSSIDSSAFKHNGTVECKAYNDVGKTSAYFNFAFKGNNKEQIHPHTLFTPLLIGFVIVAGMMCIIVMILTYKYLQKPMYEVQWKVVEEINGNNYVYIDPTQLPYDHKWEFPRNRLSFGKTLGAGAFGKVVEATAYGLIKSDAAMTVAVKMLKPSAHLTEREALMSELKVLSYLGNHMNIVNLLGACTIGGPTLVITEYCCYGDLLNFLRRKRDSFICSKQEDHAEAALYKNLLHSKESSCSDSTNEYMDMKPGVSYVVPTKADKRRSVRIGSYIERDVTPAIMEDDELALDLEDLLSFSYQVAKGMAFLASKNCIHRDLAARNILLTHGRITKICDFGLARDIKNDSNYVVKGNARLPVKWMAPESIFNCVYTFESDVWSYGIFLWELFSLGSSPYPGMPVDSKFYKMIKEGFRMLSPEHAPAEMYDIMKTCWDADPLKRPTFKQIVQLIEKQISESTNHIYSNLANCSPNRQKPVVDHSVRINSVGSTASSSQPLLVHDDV
Chain of Mast/stem cell growth factor receptor Kit (Homo sapiens), P10721 [D816V] (P10721 whole entry D816V, the tested form may be a part): as the sequence (P10721 whole entry, the tested form may be a part) above, with D816V counted along it
Chain of RAC-alpha serine/threonine-protein kinase (P31749 whole entry, the tested form may be a part): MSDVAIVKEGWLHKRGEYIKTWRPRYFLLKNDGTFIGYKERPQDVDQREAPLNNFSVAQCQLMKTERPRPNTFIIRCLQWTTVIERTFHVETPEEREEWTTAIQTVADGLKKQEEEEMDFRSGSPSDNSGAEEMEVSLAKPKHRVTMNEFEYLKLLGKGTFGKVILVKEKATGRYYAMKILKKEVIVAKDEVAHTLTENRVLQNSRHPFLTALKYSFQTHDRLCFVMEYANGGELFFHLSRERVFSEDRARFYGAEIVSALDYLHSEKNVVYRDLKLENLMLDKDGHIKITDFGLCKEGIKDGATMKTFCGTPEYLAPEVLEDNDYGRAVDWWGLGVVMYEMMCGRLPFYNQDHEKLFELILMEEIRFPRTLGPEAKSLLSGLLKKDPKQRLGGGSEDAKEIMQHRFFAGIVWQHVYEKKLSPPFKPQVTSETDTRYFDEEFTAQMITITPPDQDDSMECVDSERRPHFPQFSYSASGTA
Chain of Mitogen-activated protein kinase 10 (P53779 whole entry, the tested form may be a part): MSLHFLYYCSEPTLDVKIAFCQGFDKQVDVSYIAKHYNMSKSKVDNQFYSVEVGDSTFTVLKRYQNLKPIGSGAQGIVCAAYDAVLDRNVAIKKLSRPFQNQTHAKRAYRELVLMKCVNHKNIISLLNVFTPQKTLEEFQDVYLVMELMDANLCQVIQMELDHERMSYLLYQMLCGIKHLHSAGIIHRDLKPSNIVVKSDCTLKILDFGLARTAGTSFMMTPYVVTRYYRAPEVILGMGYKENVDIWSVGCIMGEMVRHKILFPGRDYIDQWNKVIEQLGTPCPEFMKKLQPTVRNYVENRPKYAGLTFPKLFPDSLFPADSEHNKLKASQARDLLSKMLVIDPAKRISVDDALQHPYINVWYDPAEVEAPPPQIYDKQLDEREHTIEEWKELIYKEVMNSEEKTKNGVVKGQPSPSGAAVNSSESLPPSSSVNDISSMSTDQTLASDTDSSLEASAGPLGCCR

Compound: CC(C)CN(C(=O)c1cccnc1)c1c2ccccc2c(=O)n2c1[nH]c1ccccc12
- inhibition (HT-29 [1]): Active
- Activity (SW-620 [2]): 43.71%
- Activity (SW-620 [3]): 38.82%
- Activity (HT-29 [4]): Dose-dependent effect
- Activity (SW-620 [5]): 0.7%
- Activity (SW-620 [6]): 0.2%
- Activity (HT-29 [7]): Dose-dependent effect
- Activity (HT-29 [8]): Dose-dependent effect
- Activity [9]: 98%
- Activity [10]: 100%
- Activity [11]: 76%
- Activity [12]: 95%
- Activity [13]: 100%
- Activity [14]: 100%
- Activity [15]: 100%
- Activity (Angiopoietin-1 receptor): 88%
- Kd [16]: ≥ 5 µM
- Kd [17]: ≥ 5 µM
- Kd [18]: ≥ 5 µM
- Kd [19]: ≥ 5 µM
- Kd [20]: ≥ 5 µM
- Kd [21]: ≥ 5 µM
- Kd [22]: ≥ 5 µM
- Kd [23]: ≥ 5 µM
- Kd [24]: ≥ 5 µM
- Kd [25]: ≥ 5 µM
- Kd [26]: ≥ 5 µM
